Results: ChEMBL document CHEMBL1139444, “Oxazolidinone: search for highly potent antibacterial” (2004)
Converted amounts (≈) assume the structure as drawn.

Experiments:
Format in all cases: functional
Staphylococcus aureus [1] = experiment: Minimum inhibitory concentration against Staphylococcus aureus ATCC 14154
Procedure, shortened: (§1)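 Microbroth dilution MIC determination, with results expressed in μg/mL. Where run in triplicate, the highest MIC of the three replicates is the value reported.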

Bacillus pumilus = experiment: Minimum inhibitory concentration against Bacillus pumilus MTCC 1607; procedure, shortened: as §1
Klebsiella pneumoniae = experiment: Minimum inhibitory concentration against Klebsiella pneumoniae ATCC 10031; procedure, shortened: as §1
Enterococcus faecalis [2] = experiment: Minimum inhibitory concentration against Enterococcus faecalis ATCC 14506; procedure, shortened: as §1
Staphylococcus aureus [3] = experiment: Minimum inhibitory concentration against Staphylococcus aureus MTCC 96; procedure, shortened: as §1
Staphylococcus aureus [4] = experiment: Minimum inhibitory concentration against Staphylococcus aureus ATCC 25923; procedure, shortened: as §1
Staphylococcus aureus [5] = experiment: Minimum inhibitory concentration against Staphylococcus aureus ATCC 29213; procedure, shortened: as §1
Streptococcus pyogenes = experiment: Minimum inhibitory concentration against Streptococcus pyogenes MTCC 442; procedure, shortened: as §1
[6] = system: Staphylococcus epidermidis; experiment: Minimum inhibitory concentration against Staphylococcus epidermidis MTCC 155; procedure, shortened: as §1
Bacillus cereus = experiment: Minimum inhibitory concentration against Bacillus cereus MTCC 430; procedure, shortened: as §1
Enterococcus faecalis [7] = experiment: Minimum inhibitory concentration against Enterococcus faecalis MTCC 439; procedure, shortened: as §1

MIC (Staphylococcus aureus [1]) [µg/mL]	MIC (Bacillus pumilus) [µg/mL]	MIC (Klebsiella pneumoniae) [µg/mL]	MIC (Enterococcus faecalis [2]) [µg/mL]	MIC (Staphylococcus aureus [3]) [µg/mL]	MIC (Staphylococcus aureus [4]) [µg/mL]	MIC (Staphylococcus aureus [5]) [µg/mL]	MIC (Streptococcus pyogenes) [µg/mL]	MIC [6] [µg/mL]	MIC (Bacillus cereus) [µg/mL]	MIC (Enterococcus faecalis [7]) [µg/mL]	SMILES
1 (≈ 1.9 µM)	0.25 (≈ 0.475 µM)	2 (≈ 3.8 µM)	0.25 (≈ 0.475 µM)	1 (≈ 1.9 µM)	0.5 (≈ 0.95 µM)	1 (≈ 1.9 µM)	4 (≈ 7.6 µM)	1 (≈ 1.9 µM)	0.25 (≈ 0.475 µM)	8 (≈ 15.2 µM)	C/C(S)=N/C[C@H]1CN(c2ccc(N3CCN(C(=O)/C=C/c4ccc5c(c4)OCO5)CC3)c(F)c2)C(=O)O1
–	2 (≈ 4.03 µM)	–	–	4 (≈ 8.06 µM)	–	–	4 (≈ 8.06 µM)	1 (≈ 2.01 µM)	2 (≈ 4.03 µM)	4 (≈ 8.06 µM)	COc1ccc(/C=C/C(=O)N2CCN(c3ccc(N4C[C@H](CNC(C)=O)OC4=O)cc3F)CC2)cc1
–	2 (≈ 3.9 µM)	–	–	16 (≈ 31.2 µM)	–	–	16 (≈ 31.2 µM)	1 (≈ 1.95 µM)	2 (≈ 3.9 µM)	2 (≈ 3.9 µM)	CSc1ccc(/C=C/C(=O)N2CCN(c3ccc(N4C[C@H](CNC(C)=O)OC4=O)cc3F)CC2)cc1
–	2 (≈ 3.91 µM)	–	–	4 (≈ 7.82 µM)	–	–	1 (≈ 1.95 µM)	4 (≈ 7.82 µM)	1 (≈ 1.95 µM)	4 (≈ 7.82 µM)	CC(=O)NC[C@H]1CN(c2ccc(N3CCN(C(=O)/C=C/c4ccc([N+](=O)[O-])cc4)CC3)c(F)c2)C(=O)O1
–	8 (≈ 16 µM)	–	–	8 (≈ 16 µM)	–	–	16 (≈ 32.1 µM)	4 (≈ 8.02 µM)	16 (≈ 32.1 µM)	8 (≈ 16 µM)	CC(=O)NC[C@H]1CN(c2ccc(N3CCN(C(=O)/C=C/c4ccc(O)c(O)c4)CC3)c(F)c2)C(=O)O1
–	8 (≈ 14.1 µM)	–	–	> 16	–	–	> 16	4 (≈ 7.06 µM)	16 (≈ 28.2 µM)	8 (≈ 14.1 µM)	CC(=O)NC[C@H]1CN(c2ccc(N3CCN(C(=O)/C=C/c4ccc(OC(=O)C(C)(C)C)cc4)CC3)c(F)c2)C(=O)O1
–	16 (≈ 31.8 µM)	–	–	> 16	–	–	4 (≈ 7.96 µM)	> 16	4 (≈ 7.96 µM)	> 16	CC(=O)NC[C@H]1CN(c2ccc(N3CCN(C(=O)/C=C/c4ccc(F)c(F)c4)CC3)c(F)c2)C(=O)O1
–	2 (≈ 3.43 µM)	–	–	4 (≈ 6.87 µM)	–	–	4 (≈ 6.87 µM)	1 (≈ 1.72 µM)	2 (≈ 3.43 µM)	2 (≈ 3.43 µM)	CC(=O)NC[C@H]1CN(c2ccc(N3CCN(C(=O)/C=C/c4ccc(OC(C)=O)c(OC(C)=O)c4)CC3)c(F)c2)C(=O)O1
–	> 16	–	–	> 16	–	–	> 16	> 16	> 16	> 16	CC(=O)NC[C@H]1CN(c2ccc(N3CCN(C(=O)/C=C/c4ccc(-c5ccccc5)cc4)CC3)c(F)c2)C(=O)O1
–	1 (≈ 2.08 µM)	–	–	1 (≈ 2.08 µM)	–	–	2 (≈ 4.15 µM)	0.5 (≈ 1.04 µM)	1 (≈ 2.08 µM)	1 (≈ 2.08 µM)	CC(=O)NC[C@H]1CN(c2ccc(N3CCN(C(=O)/C=C/c4ccc(N)cc4)CC3)c(F)c2)C(=O)O1
2 (≈ 4.14 µM)	0.5 (≈ 1.04 µM)	> 16	0.5 (≈ 1.04 µM)	2 (≈ 4.14 µM)	1 (≈ 2.07 µM)	1 (≈ 2.07 µM)	0.5 (≈ 1.04 µM)	0.25 (≈ 0.518 µM)	0.5 (≈ 1.04 µM)	0.5 (≈ 1.04 µM)	C/C(S)=N/C[C@H]1CN(c2ccc(N3CCN(C(=O)/C=C/c4ccccc4)CC3)c(F)c2)C(=O)O1
2 (≈ 3.92 µM)	1 (≈ 1.96 µM)	> 16	2 (≈ 3.92 µM)	2 (≈ 3.92 µM)	4 (≈ 7.84 µM)	4 (≈ 7.84 µM)	2 (≈ 3.92 µM)	1 (≈ 1.96 µM)	1 (≈ 1.96 µM)	1 (≈ 1.96 µM)	CC(=O)NC[C@H]1CN(c2ccc(N3CCN(C(=O)/C=C/c4ccc5c(c4)OCO5)CC3)c(F)c2)C(=O)O1
–	4 (≈ 7.14 µM)	–	–	8 (≈ 14.3 µM)	–	–	2 (≈ 3.57 µM)	8 (≈ 14.3 µM)	1 (≈ 1.78 µM)	4 (≈ 7.14 µM)	CC(=O)NC[C@H]1CN(c2ccc(N3CCN(C(=O)/C=C/c4ccc(OS(C)(=O)=O)cc4)CC3)c(F)c2)C(=O)O1
1 (≈ 1.9 µM)	1 (≈ 1.9 µM)	> 16	0.5 (≈ 0.948 µM)	1 (≈ 1.9 µM)	2 (≈ 3.79 µM)	2 (≈ 3.79 µM)	0.5 (≈ 0.948 µM)	0.25 (≈ 0.474 µM)	1 (≈ 1.9 µM)	0.25 (≈ 0.474 µM)	N=C(S)NC[C@H]1CN(c2ccc(N3CCN(C(=O)/C=C/c4ccc5c(c4)OCO5)CC3)c(F)c2)C(=O)O1
2 (≈ 4.14 µM)	1 (≈ 2.07 µM)	> 16	2 (≈ 4.14 µM)	2 (≈ 4.14 µM)	1 (≈ 2.07 µM)	2 (≈ 4.14 µM)	2 (≈ 4.14 µM)	0.25 (≈ 0.518 µM)	0.5 (≈ 1.04 µM)	1 (≈ 2.07 µM)	CC(=O)NC[C@H]1CN(c2ccc(N3CCN(C(=O)/C=C/c4ccc(O)cc4)CC3)c(F)c2)C(=O)O1
4 (≈ 8.29 µM)	0.5 (≈ 1.04 µM)	> 16	1 (≈ 2.07 µM)	2 (≈ 4.14 µM)	4 (≈ 8.29 µM)	1 (≈ 2.07 µM)	2 (≈ 4.14 µM)	0.25 (≈ 0.518 µM)	0.5 (≈ 1.04 µM)	1 (≈ 2.07 µM)	CC(=O)NC[C@H]1CN(c2ccc(N3CCN(C(=O)/C=C/c4cccc(O)c4)CC3)c(F)c2)C(=O)O1
–	8 (≈ 15.3 µM)	–	–	8 (≈ 15.3 µM)	–	–	8 (≈ 15.3 µM)	4 (≈ 7.64 µM)	4 (≈ 7.64 µM)	4 (≈ 7.64 µM)	CC(=O)NC[C@H]1CN(c2ccc(N3CCN(C(=O)/C=C/c4ccc(NC(C)=O)cc4)CC3)c(F)c2)C(=O)O1
4 (≈ 8.57 µM)	1 (≈ 2.14 µM)	> 16	1 (≈ 2.14 µM)	4 (≈ 8.57 µM)	2 (≈ 4.29 µM)	4 (≈ 8.57 µM)	2 (≈ 4.29 µM)	0.5 (≈ 1.07 µM)	1 (≈ 2.14 µM)	2 (≈ 4.29 µM)	CC(=O)NC[C@H]1CN(c2ccc(N3CCN(C(=O)/C=C/c4ccccc4)CC3)c(F)c2)C(=O)O1
1 (≈ 2 µM)	0.5 (≈ 0.999 µM)	> 16	2 (≈ 4 µM)	1 (≈ 2 µM)	4 (≈ 7.99 µM)	4 (≈ 7.99 µM)	2 (≈ 4 µM)	0.5 (≈ 0.999 µM)	0.5 (≈ 0.999 µM)	0.5 (≈ 0.999 µM)	C/C(S)=N/C[C@H]1CN(c2ccc(N3CCN(C(=O)/C=C/c4ccc(F)cc4)CC3)c(F)c2)C(=O)O1
2 (≈ 4.14 µM)	1 (≈ 2.07 µM)	8 (≈ 16.5 µM)	0.5 (≈ 1.03 µM)	1 (≈ 2.07 µM)	2 (≈ 4.14 µM)	1 (≈ 2.07 µM)	0.25 (≈ 0.517 µM)	1 (≈ 2.07 µM)	0.25 (≈ 0.517 µM)	0.5 (≈ 1.03 µM)	NC(=S)NC[C@H]1CN(c2ccc(N3CCN(C(=O)/C=C/c4ccccc4)CC3)c(F)c2)C(=O)O1
–	4 (≈ 8.26 µM)	–	–	16 (≈ 33 µM)	–	–	8 (≈ 16.5 µM)	2 (≈ 4.13 µM)	4 (≈ 8.26 µM)	4 (≈ 8.26 µM)	CC(=O)NC[C@H]1CN(c2ccc(N3CCN(C(=O)/C=C/c4ccc(F)cc4)CC3)c(F)c2)C(=O)O1
0.5 (≈ 1 µM)	0.25 (≈ 0.501 µM)	4 (≈ 8.02 µM)	0.25 (≈ 0.501 µM)	0.25 (≈ 0.501 µM)	0.25 (≈ 0.501 µM)	0.5 (≈ 1 µM)	0.5 (≈ 1 µM)	≤ 0.12	0.25 (≈ 0.501 µM)	1 (≈ 2.01 µM)	C/C(S)=N/C[C@H]1CN(c2ccc(N3CCN(C(=O)/C=C/c4ccc(O)cc4)CC3)c(F)c2)C(=O)O1
4 (≈ 10.1 µM)	2 (≈ 5.07 µM)	> 16	2 (≈ 5.07 µM)	–	4 (≈ 10.1 µM)	4 (≈ 10.1 µM)	4 (≈ 10.1 µM)	1 (≈ 2.54 µM)	2 (≈ 5.07 µM)	4 (≈ 10.1 µM)	CC(=O)NC[C@H]1CN(c2ccc(N3CCN(C(=O)CO)CC3)c(F)c2)C(=O)O1 [EPEREZOLID]

SMILES	MIC (Staphylococcus aureus [1]) [µg/mL]	MIC (Bacillus pumilus) [µg/mL]	MIC (Klebsiella pneumoniae) [µg/mL]	MIC (Enterococcus faecalis [2]) [µg/mL]	MIC (Staphylococcus aureus [3]) [µg/mL]	MIC (Staphylococcus aureus [4]) [µg/mL]	MIC (Staphylococcus aureus [5]) [µg/mL]	MIC (Streptococcus pyogenes) [µg/mL]	MIC [6] [µg/mL]	MIC (Bacillus cereus) [µg/mL]	MIC (Enterococcus faecalis [7]) [µg/mL]
CC(=O)NC[C@H]1CN(c2ccc(N3CCOCC3)c(F)c2)C(=O)O1 [LINEZOLID]	–	1 (≈ 2.96 µM)	> 16	–	–	–	–	0.5 (≈ 1.48 µM)	2 (≈ 5.93 µM)	2 (≈ 5.93 µM)	–
